Measured values as given in ChEMBL document CHEMBL1817653, “Synthesis, structural, and biological evaluation of bis-heteroarylmaleimides and bis-heterofused imides” (Bioorg Med Chem, 2011).
Activity calls are given as the source filed them. The calls are words filed in the database; no cut-off is given here.

Assays:
NCI-H460 [1] = assay: Cytotoxicity against human NCI-H460 cells after 3 days by cell counting analysis; type: functional, cell-based; settings: NCI-H460, 72 h
Method in brief: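 NCI-H460 cells in RPMI-1640 with 10% FCS are seeded at 8 × 10⁴ per 35-mm dish and exposed to compound (DMSO at most 1%) 24 h later. Cells are harvested after 72 h, trypsinized and counted with a Coulter counter. IC50 is derived by linear regression of log concentration versus logit.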

NCI-H460 [2] = assay: Cell cycle arrest in human NCI-H460 cells assessed as accumulation at S phase at IC50 after 20 hrs using propidium Iodide staining by flow cytometry in presence of 10% fetal calf serum; type: functional
Method in brief: (§1)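 NCI-H460 cells are seeded at 2 × 10⁵ per 35-mm dish in RPMI with 10% FCS. After 24 h they are serum-starved in 0.4% FCS for 2 days, then restimulated with 10% FCS with or without compound at 37 °C. Cells are trypsinized, fixed in 62% ethanol and stained 30 min in the dark (5 µg/mL propidium iodide, RNase, 1% NP-40).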

NCI-H460 [3] = assay: Cell cycle arrest in human NCI-H460 cells assessed as accumulation at G0/G1 phase at IC50 after 20 hrs using propidium Iodide staining by flow cytometry in presence of 10% fetal calf serum; type: functional; method in brief: as §1
NCI-H460 [4] = assay: Selectivity ratio of IC50 for rat SMC to IC50 for human NCI-H460 cells
[5] = target: DNA topoisomerase 2-alpha (Homo sapiens) (UniProt P11388); assay: Inhibition of topoisomerase 2-mediated relaxation of supercoiled pRYG DNA at 0.1 uM after 10 mins using ethidium bromide staining by agarose gel electrophoresis
Sequence of DNA topoisomerase 2-alpha (Homo sapiens) (P11388 whole entry): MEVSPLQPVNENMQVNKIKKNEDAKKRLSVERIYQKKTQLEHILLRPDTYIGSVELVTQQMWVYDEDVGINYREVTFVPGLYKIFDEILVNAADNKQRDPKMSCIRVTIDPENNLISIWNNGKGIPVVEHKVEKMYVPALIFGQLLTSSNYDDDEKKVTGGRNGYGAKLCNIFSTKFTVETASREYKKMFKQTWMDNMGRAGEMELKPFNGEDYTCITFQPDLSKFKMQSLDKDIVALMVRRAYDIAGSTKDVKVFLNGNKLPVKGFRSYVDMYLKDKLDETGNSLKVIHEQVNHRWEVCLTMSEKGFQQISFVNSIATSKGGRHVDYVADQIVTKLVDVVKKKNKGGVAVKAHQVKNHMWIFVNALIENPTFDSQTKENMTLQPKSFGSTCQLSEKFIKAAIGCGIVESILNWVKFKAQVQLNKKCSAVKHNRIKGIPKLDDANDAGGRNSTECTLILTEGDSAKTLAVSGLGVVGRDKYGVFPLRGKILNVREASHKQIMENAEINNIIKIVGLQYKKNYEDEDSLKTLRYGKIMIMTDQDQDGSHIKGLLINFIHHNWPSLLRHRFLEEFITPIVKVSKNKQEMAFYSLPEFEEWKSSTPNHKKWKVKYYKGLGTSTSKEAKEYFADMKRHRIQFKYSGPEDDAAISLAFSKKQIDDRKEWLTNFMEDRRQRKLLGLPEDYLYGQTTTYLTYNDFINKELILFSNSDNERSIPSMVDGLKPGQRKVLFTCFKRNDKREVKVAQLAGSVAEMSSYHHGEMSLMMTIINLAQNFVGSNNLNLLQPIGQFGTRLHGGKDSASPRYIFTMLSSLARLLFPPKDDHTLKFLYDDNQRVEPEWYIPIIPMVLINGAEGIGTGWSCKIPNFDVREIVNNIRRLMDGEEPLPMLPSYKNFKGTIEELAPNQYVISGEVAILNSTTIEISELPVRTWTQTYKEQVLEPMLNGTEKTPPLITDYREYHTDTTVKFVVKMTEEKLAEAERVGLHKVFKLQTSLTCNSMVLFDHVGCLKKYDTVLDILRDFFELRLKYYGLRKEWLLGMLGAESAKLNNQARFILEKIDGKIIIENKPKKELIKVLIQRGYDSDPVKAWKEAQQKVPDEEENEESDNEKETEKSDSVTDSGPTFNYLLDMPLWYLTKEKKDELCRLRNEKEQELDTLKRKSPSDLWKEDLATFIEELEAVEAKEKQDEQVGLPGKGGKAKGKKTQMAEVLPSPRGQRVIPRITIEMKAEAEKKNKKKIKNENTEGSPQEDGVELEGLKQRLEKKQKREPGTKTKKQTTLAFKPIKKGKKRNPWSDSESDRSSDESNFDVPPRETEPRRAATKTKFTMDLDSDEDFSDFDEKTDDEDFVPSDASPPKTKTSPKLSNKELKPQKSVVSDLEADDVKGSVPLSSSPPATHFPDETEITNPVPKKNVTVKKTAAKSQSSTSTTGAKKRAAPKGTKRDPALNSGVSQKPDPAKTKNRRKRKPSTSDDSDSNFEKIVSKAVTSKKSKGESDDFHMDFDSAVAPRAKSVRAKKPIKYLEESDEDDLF

NCI-H460 [6] = assay: Cell cycle arrest in human NCI-H460 cells assessed as accumulation at G2/M phase at IC50 after 20 hrs using propidium Iodide staining by flow cytometry in presence of 10% fetal calf serum; type: functional; method in brief: as §1
NCI-H460 [7] = assay: Cell cycle arrest in human NCI-H460 cells assessed as accumulation at sub-G0/G1 phase at IC50 after 20 hrs using propidium Iodide staining by flow cytometry in presence of 10% fetal calf serum; type: functional, cell-based
Nucleic Acid = assay: Binding affinity to supercoiled pRYG DNA at 0.1 uM after 10 mins by agarose gel electrophoresis; type: nucleic-acid assay
[8] = Cytotoxicity against RAOSMC after 3 days by cell counting analysis; settings: Rattus norvegicus, 72 h
Method in brief: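 Primary aortic SMCs from male Sprague–Dawley rats, passages 4–10, are seeded at 2 × 10⁵ per 35-mm dish in DMEM with 10% FCS. After 24 h they are arrested in 0.4% FCS for 72 h, then given 10% FCS plus compound (DMSO at most 1%) for 72 h at 37 °C. Cells are trypsinized and counted with a Coulter counter. IC50 is obtained by linear regression of log concentration versus logit.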

NCI-H460 [9] = assay: Antitumor activity against human NCI-H460 cells xenografted in athymic Swiss nude mouse assessed as tumor growth inhibition at 10 mg/kg, iv administered 2 days after tumor implantation for every 4th day for four times; type: functional, organism-based; design: dose 10 mg/kg
Method in brief: (§2)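 NCI-H460 tumor fragments are implanted s.c. in both flanks of athymic nude mice on day 0. Dosing is i.v. on days 2, 6, 10 and 14 (q4dx4) in 10% DMSO in water, with vehicle-only controls. Tumor diameters are measured twice weekly by caliper. Tumor weight in treated mice is compared with controls by unpaired two-tailed Student's t-test.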

NCI-H460 [10] = assay: Antitumor activity against human NCI-H460 cells xenografted in athymic Swiss nude mouse assessed as tumor growth inhibition at 16.9 mg/kg, iv administered 2 days after tumor implantation for every 4th day for four times; type: functional, organism-based; design: dose 16.9 mg/kg; method in brief: as §2
Mus musculus = assay: Toxicity in human […] cells xenografted in athymic Swiss nude mouse at 16.9 mg/kg, iv administered 2 days after tumor implantation for every 4th day for four times; type: organism-based; design: dose 16.9 mg/kg, route intravenous; settings: in vivo, 48 h

Row | Structure (SMILES) | IC50 (NCI-H460 [1]) [nM] | IC50 [8] [nM] | also measured
1 | O=C1c2cccc3cccc(c23)C(=O)N1CCNCCCNCCN1C(=O)c2cccc3cccc(c23)C1=O [ELINAFIDE] | 8 | 12 | Activity (NCI-H460 [2]): 13.44%; Activity (NCI-H460 [3]): 68.4%; Ratio IC50 (NCI-H460 [4]): 1.5; inhibition [5]: Active; Activity (NCI-H460 [6]): 18.15%; Activity (NCI-H460 [7]): inactive; Activity (Nucleic Acid): Active
2 | O=C1C(c2cccs2)=C(c2c[nH]c3ccccc23)C(=O)N1CCNCCCNCCN1C(=O)C(c2cccs2)=C(c2c[nH]c3ccccc23)C1=O | 4200 | 4700 | 
3 | O=C1C(c2ccccc2)=C(c2c[nH]c3ccccc23)C(=O)N1CCNCCCNCCN1C(=O)C(c2ccccc2)=C(c2c[nH]c3ccccc23)C1=O | 3900 | 1000 | 
4 | O=C1C(c2cccs2)=C(c2cccs2)C(=O)N1CCNCCCNCCN1C(=O)C(c2cccs2)=C(c2cccs2)C1=O | 4300 | 1300 | 
5 | Cn1cccc1C1=C(c2c[nH]c3ccccc23)C(=O)N(CCNCCCNCCN2C(=O)C(c3c[nH]c4ccccc34)=C(c3cccn3C)C2=O)C1=O | 3900 | 16500 | 
6 | O=C1C(c2ccco2)=C(c2cccs2)C(=O)N1CCNCCCNCCN1C(=O)C(c2ccco2)=C(c2cccs2)C1=O | 500 | 3500 | 
7 | O=C1C(c2ccccc2)=C(c2ccccc2)C(=O)N1CCNCCCNCCN1C(=O)C(c2ccccc2)=C(c2ccccc2)C1=O | 1200 | 620 | 
8 | Cn1ccc2c3ccoc3c3c(c21)C(=O)N(CCNCCCNCCN1C(=O)c2c(c4c(ccn4C)c4ccoc24)C1=O)C3=O | 3 | 90 | TGI (NCI-H460 [9]): inactive; Activity (NCI-H460 [2]): 10.56%; TGI (NCI-H460 [10]): Active; Activity (Mus musculus): Non-toxic; Activity (NCI-H460 [3]): 76.63%; inhibition [5]: Active; Activity (NCI-H460 [6]): 12.81%; Activity (NCI-H460 [7]): inactive; Activity (Nucleic Acid): Active
9 | Cn1cccc1C1=C(c2cccs2)C(=O)N(CCNCCCNCCN2C(=O)C(c3cccs3)=C(c3cccn3C)C2=O)C1=O | 3400 | 1800 | 
10 | Cn1cccc1C1=C(c2ccco2)C(=O)N(CCNCCCNCCN2C(=O)C(c3ccco3)=C(c3cccn3C)C2=O)C1=O | 650 | 730 | 
11 | O=C1c2c(c3sccc3c3ccoc23)C(=O)N1CCNCCCNCCN1C(=O)c2c(c3sccc3c3ccoc23)C1=O | 70 | > 30000 | Ratio IC50 (NCI-H460 [4]): 500
12 | O=C1c2c(c3ccccc3c3ccccc23)C(=O)N1CCNCCCNCCN1C(=O)c2c(c3ccccc3c3ccccc23)C1=O | 400 | 230 | 
13 | O=C1C(c2cccs2)=C(c2cccs2)C(=O)N1CCCN1CCN(CCCN2C(=O)C(c3cccs3)=C(c3cccs3)C2=O)CC1 | > 30000 | > 30000 | 
